For eight compounds, Activity, IC50 and Kd results are on record in ChEMBL document CHEMBL5038593, “Rational Design and Synthesis of Novel Dual PROTACs for Simultaneous Degradation of EGFR and PARP” (J Med Chem, 2021).

In general, IC50 refers to the concentration needed to halve the response being measured. A lower IC50 goes with higher potency. The Kd is a measure of binding affinity in units of concentration.

In assay [1] the target is T1, Protein cereblon/Epidermal growth factor receptor (Homo sapiens) (UniProt P00533+Q96SW2). Kind of assay: Protac activity at CRBN/EGFR in human SW1990 cells assessed as induction of EGFR degradation at 1 to 50 uM incubated for 24 hrs by Western blot analysis. In kind it is cell-based. The settings on record: dose 1-50 µM. Summed up: (§1)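 SW1990 cells grown in high-glucose DMEM (25 mM glucose) with 10% FBS, 5% CO₂, 37 °C. Seeded and left 24 h, then exposed to DMSO or compound. Cells washed in PBS, lysed in RIPA, and cleared at 13 000 rpm for 15 min. Protein measured by BCA. 20−40 μg run on 10% SDS-PAGE, moved to PVDF, blocked 1 h in 5% milk or BSA, primary antibodies 1:1000 overnight at 4 °C, ECL detection.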
T1 sequence (P00533 25-1210 limits assumed): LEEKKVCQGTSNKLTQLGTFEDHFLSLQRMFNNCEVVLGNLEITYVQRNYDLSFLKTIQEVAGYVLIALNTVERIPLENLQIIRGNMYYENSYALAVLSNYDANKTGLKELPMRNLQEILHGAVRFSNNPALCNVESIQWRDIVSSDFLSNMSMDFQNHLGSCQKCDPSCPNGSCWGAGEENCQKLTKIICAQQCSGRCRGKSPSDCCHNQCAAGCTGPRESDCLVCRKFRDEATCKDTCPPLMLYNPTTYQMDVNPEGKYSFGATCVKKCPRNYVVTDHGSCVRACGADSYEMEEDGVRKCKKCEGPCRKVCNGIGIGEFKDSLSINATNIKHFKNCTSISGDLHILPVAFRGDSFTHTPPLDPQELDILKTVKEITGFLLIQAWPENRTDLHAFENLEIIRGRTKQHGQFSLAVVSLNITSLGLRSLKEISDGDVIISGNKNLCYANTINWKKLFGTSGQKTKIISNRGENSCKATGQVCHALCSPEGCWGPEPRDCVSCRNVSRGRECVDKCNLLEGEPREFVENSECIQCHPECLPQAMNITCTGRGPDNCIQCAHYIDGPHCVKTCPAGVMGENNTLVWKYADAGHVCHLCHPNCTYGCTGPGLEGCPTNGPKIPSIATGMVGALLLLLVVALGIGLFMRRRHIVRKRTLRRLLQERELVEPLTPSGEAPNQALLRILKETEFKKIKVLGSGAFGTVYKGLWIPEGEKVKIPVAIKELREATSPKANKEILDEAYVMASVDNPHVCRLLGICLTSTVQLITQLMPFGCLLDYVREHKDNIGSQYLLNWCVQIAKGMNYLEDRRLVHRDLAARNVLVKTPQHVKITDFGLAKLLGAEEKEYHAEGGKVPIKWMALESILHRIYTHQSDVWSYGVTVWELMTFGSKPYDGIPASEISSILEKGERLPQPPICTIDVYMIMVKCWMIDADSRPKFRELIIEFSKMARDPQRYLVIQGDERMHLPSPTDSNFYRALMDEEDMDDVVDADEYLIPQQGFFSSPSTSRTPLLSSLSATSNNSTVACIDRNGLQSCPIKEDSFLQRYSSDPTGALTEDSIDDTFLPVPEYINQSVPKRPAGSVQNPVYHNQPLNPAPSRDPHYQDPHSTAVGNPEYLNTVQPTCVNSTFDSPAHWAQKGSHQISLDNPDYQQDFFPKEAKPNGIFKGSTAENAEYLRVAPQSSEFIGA
T1 sequence (Q96SW2 whole entry partner): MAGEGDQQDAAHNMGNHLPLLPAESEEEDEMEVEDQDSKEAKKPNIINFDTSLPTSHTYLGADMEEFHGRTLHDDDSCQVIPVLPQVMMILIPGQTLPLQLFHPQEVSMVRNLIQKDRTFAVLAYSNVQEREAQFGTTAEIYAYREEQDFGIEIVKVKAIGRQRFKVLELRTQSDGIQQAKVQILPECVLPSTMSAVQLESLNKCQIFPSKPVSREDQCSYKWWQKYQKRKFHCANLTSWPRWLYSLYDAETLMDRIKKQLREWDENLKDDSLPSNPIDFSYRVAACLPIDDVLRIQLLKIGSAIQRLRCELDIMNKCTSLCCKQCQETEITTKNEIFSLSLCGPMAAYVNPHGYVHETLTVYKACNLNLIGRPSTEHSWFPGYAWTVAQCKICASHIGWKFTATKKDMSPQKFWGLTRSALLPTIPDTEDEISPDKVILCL
In general terms: A western blot detects proteins with antibodies after separation by electrophoresis.

The target in assay [2] is T2, Protein cereblon/Poly [ADP-ribose] polymerase 1 (Homo sapiens) (UniProt P09874+Q96SW2). Kind of assay: Protac activity at CRBN/PARP-1 in human SW1990 cells assessed as induction of PARP-1 degradation at 1 to 50 uM incubated for 24 hrs by Western blot analysis. The format is cell-based. The settings on record: dose 1-50 µM. Summed up: as §1
T2 sequence (P09874 2-1014 limits assumed): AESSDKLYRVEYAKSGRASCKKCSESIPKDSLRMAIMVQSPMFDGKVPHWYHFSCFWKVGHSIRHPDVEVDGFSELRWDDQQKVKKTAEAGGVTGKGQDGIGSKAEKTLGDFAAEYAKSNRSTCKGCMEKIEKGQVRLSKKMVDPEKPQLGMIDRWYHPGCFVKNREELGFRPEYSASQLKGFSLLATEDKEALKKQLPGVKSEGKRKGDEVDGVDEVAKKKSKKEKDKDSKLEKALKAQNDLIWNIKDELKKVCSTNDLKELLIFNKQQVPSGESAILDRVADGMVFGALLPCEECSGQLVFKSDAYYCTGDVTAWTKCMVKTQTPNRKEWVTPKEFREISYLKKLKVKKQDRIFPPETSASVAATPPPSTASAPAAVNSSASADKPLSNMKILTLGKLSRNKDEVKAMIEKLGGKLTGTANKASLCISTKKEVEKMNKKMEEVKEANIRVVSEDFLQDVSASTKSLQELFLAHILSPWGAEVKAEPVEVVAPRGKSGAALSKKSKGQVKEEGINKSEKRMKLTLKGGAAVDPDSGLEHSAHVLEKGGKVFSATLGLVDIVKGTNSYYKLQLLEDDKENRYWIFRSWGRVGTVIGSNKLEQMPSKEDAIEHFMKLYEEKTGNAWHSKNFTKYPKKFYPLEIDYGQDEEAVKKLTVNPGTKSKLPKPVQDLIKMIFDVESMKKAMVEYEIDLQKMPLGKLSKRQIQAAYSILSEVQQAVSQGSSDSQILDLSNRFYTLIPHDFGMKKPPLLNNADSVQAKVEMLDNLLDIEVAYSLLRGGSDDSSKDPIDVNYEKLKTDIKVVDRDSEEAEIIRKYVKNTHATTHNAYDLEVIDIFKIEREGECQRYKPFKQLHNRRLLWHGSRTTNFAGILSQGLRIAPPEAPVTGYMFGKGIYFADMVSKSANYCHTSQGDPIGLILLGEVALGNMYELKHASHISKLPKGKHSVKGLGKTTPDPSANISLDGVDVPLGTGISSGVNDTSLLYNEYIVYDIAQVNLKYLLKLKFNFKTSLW
T2 sequence (Q96SW2 whole entry partner): as the sequence (Q96SW2 whole entry partner) above
A further assay has as its system NCI-H1299. Kind of assay: cells. The settings on record: Homo sapiens, NCI-H1299, 72 h. The format is functional, cell-based.
In assay [3] the target is T3, von Hippel-Lindau disease tumor suppressor/Poly [ADP-ribose] polymerase 1 (Homo sapiens) (UniProt P09874+P40337). Briefly: Protac activity at VHL/PARP-1 in human NCI-H1299 cells assessed as decrease of PARP-1 degradation at up to 15 uM pretreated with proteasome inhibitor MG132 for 4 hr followed by incubation with compound for 6 hrs by Western blot analysis. The format is cell-based. The settings on record: dose microM <=15, time 6.0 hrs. The procedure, abridged:
(§2)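 NCI-H1299 cells grown in high-glucose DMEM with 10% FBS at 37 °C, 5% CO₂. Compound given after 24 h seeding. Lysis in RIPA, BCA protein assay, 20−40 μg on 10% SDS-PAGE, PVDF transfer, primary antibodies 1:1000 overnight at 4 °C, ECL. EGFR, p-EGFR and PARP probed.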

In assay [4] the target is T3, von Hippel-Lindau disease tumor suppressor/Poly [ADP-ribose] polymerase 1 (Homo sapiens). Briefly: Protac activity at VHL/PARP-1 in human A-431 cells assessed as induction of PARP-1 degradation at 0.8 to 20 uM incubated for 36 hrs by Western blot analysis. The format is cell-based. The settings on record: dose 0.8-20 µM.
Assay [5] addresses T4, von Hippel-Lindau disease tumor suppressor/Epidermal growth factor receptor (Homo sapiens) (UniProt P00533+P40337). Kind of assay: Protac activity at VHL/EGFR in human NCI-H1299 cells assessed as decrease in EGFR degradation at up to 15 uM pretreated with proteasome inhibitor MG132 for 4 hr followed by incubation with compound for 6 hrs by Western blot analysis. The settings on record: dose microM <=15, time 6.0 hrs. The format is cell-based. The procedure, abridged:
as §2

In assay [6] the target is T4, von Hippel-Lindau disease tumor suppressor/Epidermal growth factor receptor (Homo sapiens). Kind of assay: Protac activity at VHL/EGFR in human NCI-H1299 cells assessed as induction of EGFR degradation at 4 uM incubated for 6 hrs by Western blot analysis. In kind it is cell-based. The procedure, abridged:
as §2

For assay [7] the target is unchanged. Kind of assay: Protac activity at VHL/EGFR in human NCI-H1299 cells assessed as induction of EGFR degradation by measuring reduction in p-EGFR level at 15 uM incubated for 36 hrs by Western blot analysis. The format is cell-based. The procedure, abridged: as §2
Assay [8] has as its target T3, von Hippel-Lindau disease tumor suppressor/Poly [ADP-ribose] polymerase 1 (Homo sapiens). Briefly: Protac activity at VHL/PARP-1 in human NCI-H1299 cells assessed as induction of PARP degradation at 0.47 uM incubated for 36 hrs by Western blot analysis relative to control.
Assay [9] deals with Poly [ADP-ribose] polymerase 1 (Homo sapiens, UniProt P09874). Briefly: Binding affinity to human GST-tagged PARP-1 ART domain (788 to 1014 residues) expressed in Escherichia coli BL21 (DE3) assessed as dissociation constant incubated for 30 mins by microscale thermophoresis analysis. (In general: MST reads how a fluorescent partner responds to local heating, with and without ligand.)
Poly [ADP-ribose] polymerase 1, sequence (P09874 whole entry, the tested form may be a part): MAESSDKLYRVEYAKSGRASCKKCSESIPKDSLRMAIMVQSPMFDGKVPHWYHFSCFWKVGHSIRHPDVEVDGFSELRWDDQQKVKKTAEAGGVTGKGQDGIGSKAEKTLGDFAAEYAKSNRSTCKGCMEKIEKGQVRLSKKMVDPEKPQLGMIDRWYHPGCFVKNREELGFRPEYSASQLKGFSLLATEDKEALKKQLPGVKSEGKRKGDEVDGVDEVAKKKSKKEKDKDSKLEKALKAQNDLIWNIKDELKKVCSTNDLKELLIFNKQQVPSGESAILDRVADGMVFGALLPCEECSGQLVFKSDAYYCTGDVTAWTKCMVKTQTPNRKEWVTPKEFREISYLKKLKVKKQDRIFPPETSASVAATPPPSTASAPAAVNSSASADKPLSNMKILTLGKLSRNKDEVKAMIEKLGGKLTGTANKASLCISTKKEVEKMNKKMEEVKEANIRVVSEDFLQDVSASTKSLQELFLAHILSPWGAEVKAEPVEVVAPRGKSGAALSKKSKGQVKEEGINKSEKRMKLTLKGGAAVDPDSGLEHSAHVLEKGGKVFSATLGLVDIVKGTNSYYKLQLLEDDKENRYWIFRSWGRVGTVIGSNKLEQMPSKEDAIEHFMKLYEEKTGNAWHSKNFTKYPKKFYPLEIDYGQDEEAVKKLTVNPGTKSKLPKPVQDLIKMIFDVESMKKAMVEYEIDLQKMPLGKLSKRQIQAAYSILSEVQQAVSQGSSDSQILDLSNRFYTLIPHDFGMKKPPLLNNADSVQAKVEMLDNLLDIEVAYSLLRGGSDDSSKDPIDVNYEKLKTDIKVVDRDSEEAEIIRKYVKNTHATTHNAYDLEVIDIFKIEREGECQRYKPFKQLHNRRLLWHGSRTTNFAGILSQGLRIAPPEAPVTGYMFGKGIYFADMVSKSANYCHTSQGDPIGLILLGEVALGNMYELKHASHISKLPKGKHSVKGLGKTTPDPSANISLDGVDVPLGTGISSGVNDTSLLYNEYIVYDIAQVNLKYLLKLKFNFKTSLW

The target in assay [10] is T4, von Hippel-Lindau disease tumor suppressor/Epidermal growth factor receptor (Homo sapiens). Briefly: Protac activity at VHL/EGFR in human A-431 cells assessed as induction of EGFR degradation at 0.8 to 20 uM incubated for 36 hrs by Western blot analysis. The format is cell-based. The settings on record: dose 0.8-20 µM.
Assay [11] addresses T3, von Hippel-Lindau disease tumor suppressor/Poly [ADP-ribose] polymerase 1 (Homo sapiens). Kind of assay: Protac activity at VHL/PARP-1 in human NCI-H1299 cells assessed as induction of PARP degradation at 4 uM incubated for 6 hrs by Western blot analysis. The format is cell-based. The procedure, abridged:
as §2

The target in assay [12] is Epidermal growth factor receptor (Homo sapiens, UniProt P00533). Kind of assay: biochemical. In kind it is cell-based.
Assay [13] has as its target T1, Protein cereblon/Epidermal growth factor receptor (Homo sapiens). Kind of assay: Protac activity at CRBN/EGFR in human SW1990 cells assessed as induction of EGFR degradation at 5 uM measured after 6 to 48 hrs by Western blot analysis. In kind it is cell-based. The settings on record: time 6-48 hrs, TDE = time-dependent effect. The procedure, abridged: as §1
The target is the same in assay [14]. Kind of assay: Protac activity at CRBN/EGFR in human SW1990 cells assessed as decrease in EGFR expression level at 1 to 50 uM pretreated with proteasome inhibitor MG132 for 4 hr followed by incubation with compound for 24 hrs by Western blot analysis. In kind it is cell-based. The settings on record: dose 1-50 µM. Summed up:
as §1

For assay [15], the target named is T2, Protein cereblon/Poly [ADP-ribose] polymerase 1 (Homo sapiens). Briefly: Protac activity at CRBN/PARP-1 in human SW1990 cells assessed as decrease of PARP-1 expression level at 1 to 50 uM pretreated with proteasome inhibitor MG132 for 4 hr followed by incubation with compound for 24 hrs by Western blot analysis. The format is cell-based. The settings on record: dose 1-50 µM. Summed up:
as §1

Assay [16] shares this target. Briefly: Protac activity at CRBN/PARP-1 in human SW1990 cells assessed as induction of PARP-1 degradation at 5 uM measured after 6 to 48 hrs by Western blot analysis. In kind it is cell-based. The settings on record: time 6-48 hrs, TDE = time-dependent effect. The procedure, abridged: as §1

The source made the active and inactive calls. The calls are words filed in the database; no cut-off is given here.

T3 sequence (P09874 whole entry, looked up): as the sequence (P09874 whole entry, the tested form may be a part) above
T3 sequence (P40337 whole entry, looked up): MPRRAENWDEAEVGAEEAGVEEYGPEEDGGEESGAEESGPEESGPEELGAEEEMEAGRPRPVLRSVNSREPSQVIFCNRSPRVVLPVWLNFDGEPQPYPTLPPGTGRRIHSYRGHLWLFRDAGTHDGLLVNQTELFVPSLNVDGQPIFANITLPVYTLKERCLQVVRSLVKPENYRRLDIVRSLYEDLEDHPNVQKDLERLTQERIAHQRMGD

Consider `COc1cc2ncnc(Nc3ccc(F)c(Cl)c3)c2cc1OCCCC(=O)NC(COCc1cn(CCOCCNc2cccc3c2C(=O)N(C2CCC(=O)NC2=O)C3=O)nn1)C(=O)N1CCN(C(=O)c2cc(Cc3n[nH]c(=O)c4ccccc34)ccc2F)CC1` (centres undefined), for which the outcome in assay [1] and in assay [2] was Active.
`COc1cc2ncnc(Nc3ccc(F)c(Cl)c3)c2cc1OCCCCCC(=O)NC(COCc1cn(CCCC(=O)N[C@H](C(=O)N2C[C@H](O)C[C@H]2C(=O)NCc2ccc(-c3scnc3C)cc2)C(C)(C)C)nn1)C(=O)NCCCCCC(=O)N1CCN(C(=O)c2cc(Cc3n[nH]c(=O)c4ccccc34)ccc2F)CC1` (some centres undefined) yielded an IC50 in the assay with NCI-H1299 of 19.9 µM. Moreover, the result in [3], in assay [4], in [5], in assay [6], in assay [7] and in assay [10] was Active. Besides, in assay [11], the result was Active. In addition, in assay [8], the Activity is 50%. For the same compound, the figures for the Kd in assay [9] and in assay [12] were 12.8 µM and 5.47 µM, respectively.
Take `COc1cc2ncnc(Nc3ccc(F)c(Cl)c3)c2cc1OCCCC(=O)NC(COCc1cn(CCOCCNc2cccc3c2C(=O)N(C2CCC(=O)NC2=O)C3=O)nn1)C(=O)NCCCC(=O)N1CCN(C(=O)c2cc(Cc3n[nH]c(=O)c4ccccc34)ccc2F)CC1` (centres undefined): the outcome in assay [1] and in assay [2] was Active.
For the compound `O=C1CCC(N2C(=O)c3cccc(NCCOCCn4cc(CCC(=O)N5CCN(C(=O)c6cc(Cc7n[nH]c(=O)c8ccccc78)ccc6F)CC5)nn4)c3C2=O)C(=O)N1` (centres undefined), the outcome in assay [1] and in assay [2] was Active.
As for `COc1cc2ncnc(Nc3ccc(F)c(Cl)c3)c2cc1OCCCCCC(=O)NC(COCc1cn(CCOCCOCCNc2cccc3c2C(=O)N(C2CCC(=O)NC2=O)C3=O)nn1)C(=O)NCCCCCC(=O)N1CCN(C(=O)c2cc(Cc3n[nH]c(=O)c4ccccc34)ccc2F)CC1` (centres undefined), the result in assay [1] and in assay [2] was Active.
Take `O=C(c1cc(Cc2n[nH]c(=O)c3ccccc23)ccc1F)N1CCN(C(=O)C2CC2)CC1` [OLAPARIB]: the IC50 in the assay with NCI-H1299 came to 35.9 µM.
With `COc1cc2ncnc(Nc3ccc(F)c(Cl)c3)c2cc1OCC(=O)NC(Cc1ccc(OCc2cn(CCOCCNc3cccc4c3C(=O)N(C3CCC(=O)NC3=O)C4=O)nn2)cc1)C(=O)N1CCN(C(=O)c2cc(Cc3n[nH]c(=O)c4ccccc34)ccc2F)CC1` (centres undefined), the Activity entry in assay [13] and in assay [16] was “Tde” throughout. In addition, the result in assay [14], in [15], in assay [1] and in assay [2] was Active. The Kd in [9] stood at 7.89 µM; in assay [12], 2.74 µM.
On to `COc1cc2ncnc(Nc3ccc(F)c(Cl)c3)c2cc1OCCCC(=O)NCc1cn(CCOCCNc2cccc3c2C(=O)N(C2CCC(=O)NC2=O)C3=O)nn1` (centres undefined), for which, in assay [1], the result was Active.
